Assay results as given in article PMC5520537 (Antiviral research, 2017).
Where two headings read alike, the source gives them in different places.

Legend:
HBV RNaseH [1] = target: T1, HBV RNaseH (Hepatitis B virus genotype D subtype ayw, UniProt P03156); test: Oligonucleotide-directed RNA cleavage assay with purified HBV RNaseH; format: biochemical; settings: for Inhibition of HBV RNaseH, Oligonucleotide directed cleavage assay: qualitative, compounds at 100, 60 and 20 μM, 16 previously untested compounds
Method in brief: (§1)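 Enzymes were His-tagged and expressed in E. coli, then nickel-affinity purified. A 32P-labelled RNA annealed to a DNA oligonucleotide was incubated with RNaseH and test compound at 42°C for 90 min. Products were gel-resolved and autoradiographed. Inhibition was scored qualitatively as dose-dependent reduction in substrate degraded.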

HBV genotype D = test: HBV replication inhibition assay in HepDES19 cells; format: cell-based, hepatitis B virus; settings: for HBV replication inhibition, qualitative screen: 20 μM, plus-polarity DNA; for EC50: read-out: HBV replication inhibition (EC50), 3 days, plus-polarity DNA strand, average ± SD
HBV RNaseH [2] = target: T1, HBV RNaseH; settings: qualitative; previously reported; ref Cai et al., 2014; cited from earlier work
HBV polymerase = HBV polymerase (Hepatitis B virus genotype D subtype ayw, UniProt P03156); test: Endogenous polymerase reaction; format: biochemical; settings: inhibitors at 4X EC50; #138 and #211 at 30 μM; ddTTP […]; 7 hours
HBV RNaseH [3] = target: T1, HBV RNaseH; test: Molecular beacon fluorescence RNaseH cleavage assay; format: biochemical; settings: for Inhibition of HBV RNaseH, Molecular Beacon cleavage assay: qualitative, 0 to 500 μM compound, 2.1 μg HBV RNaseH; for Inhibition in the molecular beacon assay: 2.1 μg purified HBV RNaseH, 0 to 500 μM
HepDES19 cells [4] = settings: read-out: Toxicity in HepDES19, MTS (CC50); 72 hours; average ± SD
HepDES19 cells [5] = settings: read-out: Toxicity in HepDES19, NR (CC50); 72 hours; average ± SD
HepDES19 cells [6] = settings: read-out: Toxicity in HepDES19, LDH (CC50); 72 hours; average ± SD
huRNaseH1 = target: T2, huRNaseH1 (Homo sapiens, UniProt O60930); test: Oligonucleotide-directed cleavage assay with purified huRNaseH1; format: biochemical; settings: 100, 60 and 20 μM
T2 sequence (O60930 1-286): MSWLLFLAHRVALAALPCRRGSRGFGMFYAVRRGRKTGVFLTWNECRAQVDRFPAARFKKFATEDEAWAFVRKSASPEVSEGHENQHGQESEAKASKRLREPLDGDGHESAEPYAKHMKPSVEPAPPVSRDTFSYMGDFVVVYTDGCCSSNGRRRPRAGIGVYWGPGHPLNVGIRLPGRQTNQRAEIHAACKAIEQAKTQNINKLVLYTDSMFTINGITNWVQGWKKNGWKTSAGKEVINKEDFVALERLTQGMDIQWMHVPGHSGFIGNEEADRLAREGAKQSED
Method in brief: as §1

HIV replication = settings: read-out: HIV replication inhibition; ref Suchaud et al., 2014; cited from earlier work

T1 sequence (P03156 671-832): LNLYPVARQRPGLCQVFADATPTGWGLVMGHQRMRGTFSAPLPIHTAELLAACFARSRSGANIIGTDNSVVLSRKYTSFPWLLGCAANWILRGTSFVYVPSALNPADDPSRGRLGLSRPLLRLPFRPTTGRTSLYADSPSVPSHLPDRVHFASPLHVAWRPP
Sequence of HBV polymerase (P03156 whole entry): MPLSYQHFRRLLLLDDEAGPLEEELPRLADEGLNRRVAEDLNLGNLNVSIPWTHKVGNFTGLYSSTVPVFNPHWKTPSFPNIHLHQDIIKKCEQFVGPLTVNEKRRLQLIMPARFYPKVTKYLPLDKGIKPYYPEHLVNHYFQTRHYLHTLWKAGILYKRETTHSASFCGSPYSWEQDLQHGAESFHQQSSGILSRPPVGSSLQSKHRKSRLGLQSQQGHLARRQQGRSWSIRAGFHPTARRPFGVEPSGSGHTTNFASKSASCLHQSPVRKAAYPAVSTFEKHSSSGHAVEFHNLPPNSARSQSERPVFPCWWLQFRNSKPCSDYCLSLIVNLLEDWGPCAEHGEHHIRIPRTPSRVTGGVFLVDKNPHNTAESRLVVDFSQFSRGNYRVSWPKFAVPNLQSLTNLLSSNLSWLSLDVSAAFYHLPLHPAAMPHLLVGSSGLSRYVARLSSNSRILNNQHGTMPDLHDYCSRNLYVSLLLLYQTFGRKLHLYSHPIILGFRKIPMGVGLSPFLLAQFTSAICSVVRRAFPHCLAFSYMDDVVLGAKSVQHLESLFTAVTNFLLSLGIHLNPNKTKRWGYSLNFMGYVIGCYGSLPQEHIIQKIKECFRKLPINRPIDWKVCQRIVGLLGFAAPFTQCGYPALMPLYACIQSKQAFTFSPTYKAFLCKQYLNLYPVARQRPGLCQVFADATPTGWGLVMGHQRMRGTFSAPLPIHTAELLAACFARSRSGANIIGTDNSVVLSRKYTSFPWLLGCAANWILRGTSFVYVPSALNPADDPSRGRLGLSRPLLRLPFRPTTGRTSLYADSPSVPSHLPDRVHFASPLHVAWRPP

SMILES | Inhibition of HBV RNaseH, Oligonucleotide directed cleavage assay (HBV RNaseH [1]) | HBV replication inhibition, qualitative screen (HBV genotype D) | Inhibition of HBV RNaseH, Oligonucleotide directed cleavage assay (HBV RNaseH [2]) | Inhibition of HBV RNaseH, Molecular Beacon cleavage assay (HBV RNaseH [3]) | CC50 (HepDES19 cells [4]) [µM] | CC50 (HepDES19 cells [5]) [µM] | CC50 (HepDES19 cells [6]) [µM] | other results
Cc1cc(CC(C)CC(C)(C)C)n(O)c(=O)c1.NCCO (centres unmarked) [Compound 191, Piroctone olamine, reference compound] | − (No inhibition detected at 100 μM) | − (No inhibition detected at 20 μM) | – | – | – | – | – | –
Cc1cc(C2CCCCC2)n(O)c(=O)c1 [Compound 41, Ciclopirox, reference compound] | – | − (No inhibition detected at 20 μM) | − (No inhibition detected at 100 μM) | – | – | – | – | –
Oc1nc2ccccc2nc1O [Compound 198, 2,3-dihydroxy-quinoxaline] | − (No inhibition detected at 100 μM) | − (No inhibition detected at 20 μM) | – | – | – | – | – | –
Cc1cn([C@H]2CC[C@@H](COP(=O)(O)OP(=O)(O)OP(=O)(O)O)O2)c(=O)[nH]c1=O [ddTTP] | – | – | – | – | – | – | – | Effect on 32P incorporation / HBV DNA elongation in EPR (HBV polymerase): strongly inhibited
O=C(NCc1ccc(F)cc1)C1C(=O)N(O)C(=O)c2cc(Cl)ccc21 (centres unmarked) [Compound 87] | – | – | − (No inhibition detected at 100 μM) | − (No inhibition detected at 500 μM) | 37 ± 17 | 24 ± 1 | 52 ± 15 | TI (therapeutic index, CC50(MTS)/EC50) (HBV genotype D): 8.2; EC50 (HBV genotype D): 4.5 ± 3.7 µM
CC(=Nc1ccccc1N)c1c(C)cc(=O)n(O)c1O [Compound 208] | + (Dose-dependent inhibition at ≤100 μM) | – | – | + (Dose-dependent inhibition at ≤500 μM) | 15 ± 7 | 13 ± 1 | 12 ± 0.1 | Inhibition of RNA cleavage by the HBV RNaseH (HBV RNaseH [1]; 100, 60 and 20 μM): inhibited RNA cleavage; Inhibition in the molecular beacon assay (HBV RNaseH [3]): inhibited; Inhibition of huRNaseH1 (huRNaseH1): did not inhibit; Stability in mouse liver microsomes: stable
COc1ccc2c(c1)C(=O)N(O)C(=O)C2C(=O)NCc1ccc(F)cc1 (centres unmarked) [Compound 88] | – | – | − (No inhibition detected at 100 μM) | − (No inhibition detected at 500 μM) | 40 ± 6 | 26 ± 2 | 57 ± 6 | TI (therapeutic index, CC50(MTS)/EC50) (HBV genotype D): 16; EC50 (HBV genotype D): 2.5 ± 0.5 µM
Nc1cccc(=O)[nH]1 [Compound 206] | − (No inhibition detected at 100 μM) | − (No inhibition detected at 20 μM) | – | – | – | – | – | Inhibition of huRNaseH1 (huRNaseH1): detectably inhibited
O=C1CCC(=O)N1O [Compound 139] | – | − (No inhibition detected at 20 μM) | − (No inhibition detected at 100 μM) | – | – | – | – | HBV replication inhibition / activity (HBV genotype D): inactive
O=c1[nH]c(=O)c2ccccc2[nH]1 [Compound 197, Benzoylene urea] | − (No inhibition detected at 100 μM) | − (No inhibition detected at 20 μM) | – | – | – | – | – | –
O=C(Nc1ccc2c(c1)C(=O)N(O)C(=O)C2C(=O)NCc1ccc(F)cc1)c1ccccc1 (centres unmarked) [Compound 86] | – | – | − (No inhibition detected at 100 μM) | − (No inhibition detected at 500 μM) | 99 ± 2 | 52 ± 11 | > 100 | TI (therapeutic index, CC50(MTS)/EC50) (HBV genotype D): 71; EC50 (HBV genotype D): 1.4 ± 0.3 µM; EC50 (HIV replication): > 21 µM
Cc1cc(COc2ccc(Oc3ccc(Cl)cc3)cc2)n(O)c(=O)c1 [Compound 211, Rilopirox, reference compound] | − (No inhibition detected at 100 μM) | − (No inhibition detected at 20 μM) | – | − (No inhibition detected at 500 μM) | – | – | – | Inhibition in the molecular beacon assay (HBV RNaseH [3]): had no effect on the rate of substrate degradation; HBV replication inhibition / activity (HBV genotype D): inactive; Effect on 32P incorporation / HBV DNA elongation in EPR (HBV polymerase): None of the HBV inhibitors nor the two negative control compounds (#138 and 211) significantly altered incorporation
NN1C(=O)Cc2ccccc2C1=O [Compound 204] | − (No inhibition detected at 100 μM) | − (No inhibition detected at 20 μM) | – | – | – | – | – | HBV replication inhibition / activity (HBV genotype D): inactive; Inhibition of huRNaseH1 (huRNaseH1): detectably inhibited
